In ChEMBL document CHEMBL1133161 (J Med Chem, 2000):
Several values for one entry are separate records, joined by “and”; a condition that tells them apart may be missing. Equal values may be shown once.

Tests used:
[1] = molecular target: Monoamine transporters; Norepinephrine & serotonin (Rattus norvegicus) (UniProt P31652+Q9WTR4); experiment: Relative affinity for norepinephrine over 5-HT transporters; format: protein assay
How it was run: (§1)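 Selectivity ratios calculated from Ki values of the rat synaptosomal [3H]DA, [3H]NE and [3H]5-HT uptake inhibition assays.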

Rattus norvegicus [2] = species on record: Rattus norvegicus; experiment: Compound was evaluated for its ability to antagonizing serotonin high affinity uptake was determined using [3H]5-HT on synaptosomes prepared from rat midbrain or parietal cortices.; format: functional; conditions: Brain
[3] = molecular target: Sodium-dependent dopamine transporter (Rattus norvegicus, UniProt P23977); experiment: Inhibition of [3H]DA uptake by dopamine transporter of rat striata synaptosomes; format: subcellular, Brain
Sodium-dependent dopamine transporter, sequence (P23977 whole entry): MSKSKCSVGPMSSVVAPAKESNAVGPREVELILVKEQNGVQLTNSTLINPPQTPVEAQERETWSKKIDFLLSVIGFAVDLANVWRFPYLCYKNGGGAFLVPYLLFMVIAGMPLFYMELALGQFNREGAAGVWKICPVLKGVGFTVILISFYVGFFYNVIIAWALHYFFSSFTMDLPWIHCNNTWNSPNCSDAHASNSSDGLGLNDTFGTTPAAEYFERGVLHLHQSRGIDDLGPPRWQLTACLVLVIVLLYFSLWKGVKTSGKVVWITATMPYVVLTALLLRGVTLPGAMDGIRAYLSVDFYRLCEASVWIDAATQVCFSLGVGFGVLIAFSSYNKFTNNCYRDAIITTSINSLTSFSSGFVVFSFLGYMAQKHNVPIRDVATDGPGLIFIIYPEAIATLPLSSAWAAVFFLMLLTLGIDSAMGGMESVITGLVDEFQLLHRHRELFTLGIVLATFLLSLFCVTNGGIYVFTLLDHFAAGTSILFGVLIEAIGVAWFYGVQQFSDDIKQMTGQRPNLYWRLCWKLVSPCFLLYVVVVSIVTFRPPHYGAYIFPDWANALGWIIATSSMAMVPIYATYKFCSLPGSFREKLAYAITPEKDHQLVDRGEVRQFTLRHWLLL
How it was run: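 Rat striatum homogenised in 0.32 M sucrose, P2 synaptosomes resuspended in KRH buffer; preincubated with drug 30 min at 37 °C, then [3H]DA 3-5 nM final for 5 min. Stopped with cold Na-free glucosamine buffer, then filtered; scintillation counting. Six concentrations in triplicate, 2-5 experiments.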

[4] = molecular target: Monoamine transporters; serotonin & dopamine (Rattus norvegicus) (UniProt P31652+P23977); experiment: Relative affinity for dopamine over 5-HT transporters; format: protein assay; how it was run: as §1
Monoamine transporters; serotonin & dopamine (Rattus norvegicus), sequence (P23977 whole entry, looked up): as the sequence (P23977 whole entry) above
Monoamine transporters; serotonin & dopamine (Rattus norvegicus), sequence (P31652 whole entry, looked up): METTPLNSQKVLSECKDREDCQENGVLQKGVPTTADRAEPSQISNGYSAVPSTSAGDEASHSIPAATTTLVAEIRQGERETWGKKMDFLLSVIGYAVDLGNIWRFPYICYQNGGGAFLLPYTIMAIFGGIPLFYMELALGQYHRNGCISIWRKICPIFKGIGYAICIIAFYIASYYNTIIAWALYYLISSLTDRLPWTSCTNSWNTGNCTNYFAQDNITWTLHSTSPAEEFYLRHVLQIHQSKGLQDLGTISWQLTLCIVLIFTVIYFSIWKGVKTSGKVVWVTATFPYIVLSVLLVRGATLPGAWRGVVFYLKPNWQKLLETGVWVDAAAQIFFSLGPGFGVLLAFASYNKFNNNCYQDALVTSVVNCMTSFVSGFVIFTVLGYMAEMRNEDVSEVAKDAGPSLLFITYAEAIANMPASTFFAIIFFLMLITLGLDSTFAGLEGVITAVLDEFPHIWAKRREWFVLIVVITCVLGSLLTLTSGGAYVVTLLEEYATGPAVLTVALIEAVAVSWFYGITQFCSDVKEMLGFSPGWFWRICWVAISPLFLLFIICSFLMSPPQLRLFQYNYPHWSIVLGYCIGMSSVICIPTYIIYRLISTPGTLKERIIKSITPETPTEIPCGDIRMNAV

[5] = molecular target: Sodium-dependent serotonin transporter (Rattus norvegicus, UniProt P31652); experiment: Inhibition of [3H]5-HT uptake by Serotonin transporter of rat midbrain or parietal synaptosomes; format: subcellular, Brain
Sodium-dependent serotonin transporter, sequence (P31652 whole entry): as the sequence (P31652 whole entry, looked up) above
How it was run: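 Rat midbrain P2 synaptosomes in modified KRH buffer; preincubated with drug 30 min at 37 °C, then [3H]5-HT 4-5 nM for 5 min. Stopped with cold Na-free glucosamine buffer, then filtered; scintillation counting. […] Ki from IC50 using Km 53 nM. Six drug concentrations in triplicate, 2-5 experiments.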

[6] = molecular target: Norepinephrine transporter (Rattus norvegicus, UniProt Q9WTR4); experiment: Inhibition of [3H]NE uptake by Norepinephrine transporter of rat occipital cortex synaptosomes; format: subcellular, Brain
Norepinephrine transporter, sequence (Q9WTR4 whole entry): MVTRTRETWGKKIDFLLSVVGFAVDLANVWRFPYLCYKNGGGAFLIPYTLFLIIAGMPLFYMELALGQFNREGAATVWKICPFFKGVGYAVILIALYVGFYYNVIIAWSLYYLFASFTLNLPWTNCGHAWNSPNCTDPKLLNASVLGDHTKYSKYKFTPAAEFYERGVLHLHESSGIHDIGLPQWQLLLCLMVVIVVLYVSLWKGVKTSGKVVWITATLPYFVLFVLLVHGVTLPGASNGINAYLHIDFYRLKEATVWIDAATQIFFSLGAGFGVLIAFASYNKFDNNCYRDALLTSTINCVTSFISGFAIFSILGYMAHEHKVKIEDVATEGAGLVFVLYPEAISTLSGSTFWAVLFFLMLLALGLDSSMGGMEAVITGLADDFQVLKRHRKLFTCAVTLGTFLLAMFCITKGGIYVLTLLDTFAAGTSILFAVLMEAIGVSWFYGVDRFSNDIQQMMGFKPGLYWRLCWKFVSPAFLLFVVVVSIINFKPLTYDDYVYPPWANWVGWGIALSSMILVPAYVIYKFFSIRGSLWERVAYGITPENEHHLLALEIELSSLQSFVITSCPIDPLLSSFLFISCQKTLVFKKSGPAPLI
How it was run: (§2)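 Rat parietal and occipital cortex P2 synaptosomes in ice-cold modified KRH buffer; preincubated with drug 30 min at 37 °C, then [3H]NE 8-10 nM added for 5 min. Stopped with cold Na-free glucosamine buffer, then filtered; scintillation counting. Specific uptake defined with 3 µM desipramine. Ki from IC50 using Km 54 nM. Six drug concentrations in triplicate, 2-5 experiments.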

Rattus norvegicus [7] = species on record: Rattus norvegicus; experiment: Compound was evaluated for its ability to inhibit the uptake of dopamine(DA) into nerve ending using [3H]DA on synaptosomes obtained from dissected rat striata.; format: functional; conditions: Brain
Rattus norvegicus [8] = species on record: Rattus norvegicus; experiment: Compound was evaluated for its ability to antagonizing norepinephrine (NE) high affinity uptake was determined using [3H]NE on synaptosomes prepared from rat occipital cortices.; format: functional; conditions: Brain; how it was run: as §2
Rattus norvegicus [9] = species on record: Rattus norvegicus; experiment: Compound was evaluated for its ability to antagonizing norepinephrine (NE), high affinity uptake was determined using [3H]NE on synaptosomes prepared from rat occipital cortices.; conditions: Brain

SMILES | Ratio [1] | IC50 (Rattus norvegicus [2]) [nM] | Ki [3] [nM] | Ratio [4] | Ki [5] [nM] | Ki [6] [nM] | IC50 (Rattus norvegicus [7]) [nM] | IC50 (Rattus norvegicus [8]) [nM] | IC50 (Rattus norvegicus [9]) [nM]
COC(=O)[C@H]1CN(C)CC[C@@H]1c1ccc2ccccc2c1 | 5.7 | 46 | 947 | 22.6 | 42 | 241 | > 1000 | – | –
C=Cc1ccc([C@H]2CCN(C)C[C@H]2C(=O)OC)cc1 | – | 155 | – | – | 138 | 175 | – | 204 | –
COC(=O)[C@H]1CN(C)CC[C@H]1c1ccc2ccccc2c1 | 3.2 | 13 | 271 | 23 | 12 | 38 | 293 | – | –
CNCCC(Oc1ccc(C(F)(F)F)cc1)c1ccccc1 (stereo unspecified) [FLUOXETINE] | – | 8.1 | – | – | – | – | > 4500 | 193 | –
COC(=O)[C@@H]1CNCC[C@H]1c1ccc2ccccc2c1 | 8.6 | 3.9 | 90 | 26 | 3.5 | 30 | 97 | 34 | –
COC(=O)[C@@H]1CN(C)CC[C@@H]1c1ccc(-c2ccccc2)cc1 | 3.3 | 67 | 173 | 2.8 | 62 | 203 | 184 | 239 | –
C#Cc1ccc([C@H]2CCN(C)C[C@H]2C(=O)OC)cc1 | 2.1 | 189 | 187 | 1.1 | 175 | 364 | 213 | 399 | –
COC(=O)[C@@H]1CN(C)CC[C@@H]1c1ccc(Cl)cc1 | 0.23 | 440 | 69 | 0.18 | 391 | 88 | 75 | 101 | –
COC(=O)[C@@H]1CN(C)CC[C@H]1c1ccc2ccccc2c1 | 0.14 | 209 | 87 | 0.45 | 192 | 27 | 94 | – | –
CCc1ccc([C@H]2CCN(C)CC2C(=O)OC)cc1 (stereo partly specified) | > 4 | 275 | > 1700 | > 6 | 255 | > 1100 | > 1800 | > 1300 | –
C=CCc1ccc([C@H]2CCN(C)C[C@H]2C(=O)OC)cc1 | > 3.5 | 334 | 964 | 3.1 | 309 | > 1000 | > 1000 | > 1200 | –
COC(=O)[C@@H]1CN(C)CC[C@@H]1c1ccc2ccccc2c1 | – | 8.2 | 21 | 2.8 and 4.5 | 7.6 | 34 | 23 | – | –
COC(=O)[C@H]1[C@@H](OC(=O)c2ccccc2)C[C@@H]2CC[C@H]1N2C [COCAINE] | – | – | – | – | – | – | – | – | 127
COC(=O)[C@@H]1CN(C)CC[C@@H]1c1cccc2ccccc12 | 2.8 | 113 | 304 | 3 | 101 | 281 | 326 | 337 | –
